According to ChEMBL document CHEMBL4406918, “Inhibitory Effects of Multivalent Polypeptides on the Proliferation and Metastasis of Breast Cancer Cells” (ACS Med Chem Lett, 2019):
Activity calls are given as the source filed them. No cut-off for these calls is given here. Where a SMILES comes first, the peptide text is derived from it. Side-chain parts run from the residue outwards.

Experiments:
[1] = system: 4T1; test: Antitumour activity against mouse 4T1 cells xenografted in BALB/c mouse assessed as increase in damage of tumor tissue at 10 mg/kg administered intratumorally and measured after 24 days by H and E staining based inverted optical microscopic method; format: functional, organism-based
In short: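 Tumours from 4T1-bearing BALB/c mice given 6 doses of 10 mg/kg (saline control) were sectioned and stained with H&E, plus CD31, Ki-67 and TUNEL.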

[2] = system: 4T1; test: Antiinvasive activity in mouse 4T1 cells assessed as inhibition of cell invasion at 0.2 mM incubated for 24 hrs by crystal violet staining based matrigel invasion assay relative to control; format: functional; details: 4T1, 24 h
In short: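 4T1 cells, Matrigel-coated Transwell invasion with 0.2 mM compound. Invasion rate comes from counting cells on the underside of the Matrigel-coated porous membrane, relative to untreated control. Mean ± SD, n = 3.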

[3] = system: 4T1; test: Induction of cell cycle arrest in mouse 4T1 cells assessed as accumulation at G0/G1 phase at 0.4 mM incubated for 24 hrs by PI staining based flow cytometric analysis (reference value: 37.78%); format: functional
[4] = Toxicity in BALB/c mouse xenografted with mouse 4T1 cells assessed as induction of morphological lesions in liver at 10 mg/kg administered intratumorally and measured after 24 days by H and E staining based inverted optical microscopic method; format: organism-based; details: in vivo, other, 576 h
[5] = system: 4T1; test: Induction of apoptosis in mouse 4T1 cells assessed as necrotic cells at 0.4 mM incubated for 24 hrs by Annexin V-FITC/PI based FACS analysis (reference value: 0.47%); format: functional
[6] = target: Matrix metalloproteinase-9 (Mus musculus) (UniProt P41245); test: Residual MMP9 activity in mouse 4T1 cells at 0.2 mM incubated for 24 hrs by coomassie brilliant blue staining based gelatin zymography assay relative to control
Matrix metalloproteinase-9 (Mus musculus), sequence (P41245 whole entry): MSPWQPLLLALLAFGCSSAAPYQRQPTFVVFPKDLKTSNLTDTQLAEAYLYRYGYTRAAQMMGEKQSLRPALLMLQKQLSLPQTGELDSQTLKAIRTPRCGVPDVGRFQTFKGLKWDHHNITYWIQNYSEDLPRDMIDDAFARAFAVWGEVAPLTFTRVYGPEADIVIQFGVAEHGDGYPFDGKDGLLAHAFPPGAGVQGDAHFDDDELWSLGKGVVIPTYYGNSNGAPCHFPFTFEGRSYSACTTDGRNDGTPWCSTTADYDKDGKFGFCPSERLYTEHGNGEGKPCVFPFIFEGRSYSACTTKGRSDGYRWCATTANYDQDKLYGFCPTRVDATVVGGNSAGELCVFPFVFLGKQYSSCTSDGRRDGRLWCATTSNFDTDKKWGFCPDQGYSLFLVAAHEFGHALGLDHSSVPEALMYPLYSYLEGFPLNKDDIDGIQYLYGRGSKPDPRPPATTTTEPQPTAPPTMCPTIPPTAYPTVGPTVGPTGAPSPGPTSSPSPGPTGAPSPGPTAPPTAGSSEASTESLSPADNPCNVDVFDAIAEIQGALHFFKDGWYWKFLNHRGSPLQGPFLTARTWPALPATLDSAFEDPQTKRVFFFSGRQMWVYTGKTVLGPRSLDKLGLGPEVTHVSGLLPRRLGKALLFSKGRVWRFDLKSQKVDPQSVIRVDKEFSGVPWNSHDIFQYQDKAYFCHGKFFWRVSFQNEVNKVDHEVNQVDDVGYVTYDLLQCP

[7] = system: 4T1; test: Antiproliferative activity against mouse 4T1 cells at 0.1 mM incubated for 24 hrs by MTT assay; format: functional, cell-based
[8] = system: 4T1; test: Antitumour activity against mouse 4T1 cells xenografted in BALB/c mouse assessed as increase in number of TUNEL positive cells at 10 mg/kg administered intratumorally and measured after 24 days by H and E staining based inverted optical microscopic method; format: functional, organism-based
In short: (§1)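 BALB/c mice bearing subcutaneous 4T1 tumours received 6 doses at 10 mg/kg body weight, matched for YSL monomer molar amount, with saline as control. Tumour sections were stained for H&E, CD31, Ki-67 and TUNEL. n = 5.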

[9] = Toxicity in BALB/c mouse xenografted with mouse 4T1 cells assessed as induction of morphological lesions in spleen at 10 mg/kg administered intratumorally and measured after 24 days by H and E staining based inverted optical microscopic method; format: organism-based; details: in vivo, other, 576 h
[10] = system: 4T1; test: Induction of apoptosis in mouse 4T1 cells assessed as early apoptotic cells at 0.4 mM incubated for 24 hrs by Annexin V-FITC/PI based FACS analysis (reference value: 0.76%); format: functional
[11] = system: 4T1; test: Antitumour activity against mouse 4T1 cells xenografted in BALB/c mouse assessed as reduction in size of lung tumor metastatic nodules at 10 mg/kg administered intratumorally and measured after 24 days by H and E staining based inverted optical microscopic method; format: functional, organism-based
In short: (§2)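 After 6 doses of 10 mg/kg to 4T1 tumour-bearing BALB/c mice (saline control), lungs were photographed whole and examined histopathologically for the number and size of metastatic nodules.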

[12] = system: 4T1; test: Inhibition of metastasis in mouse 4T1 cells assessed as shortening in actin filaments at 0.2 mM incubated for 24 hrs by Hoechst 33342 staining based confocal laser scanning microscopic method; format: functional, cell-based
In short: (§3)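 After 24 h treatment, 4T1 cells were stained with Alexa Fluor 488 phalloidin for F-actin and Hoechst 33342 for nuclei, then imaged by fluorescence microscopy to assess cytoskeleton and cell morphology.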

[13] = Toxicity in BALB/c mouse xenografted with mouse 4T1 cells assessed as change in body weight at 10 mg/kg administered intratumorally and measured after 24 days; format: organism-based; details: in vivo, other, 576 h
In short: (§4)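 BALB/c mice bearing subcutaneous 4T1 tumours received 6 doses of 10 mg/kg, with equal YSL-monomer molar amounts across compounds and saline as control. Tumour volume growth curves and body weights were tracked. Mean ± SD, n = 5.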

[14] = system: 4T1; test: Inhibition of cell migration in mouse 4T1 cells assessed as wound closure rate at 0.2 mM measured up to 36 hrs by inverted optical microscopic method based wound healing assay (reference value: 82%); format: functional; set-up: scale not given: the % may be the effect or the level left
[15] = system: 4T1; test: Induction of apoptosis in mouse 4T1 cells at 0.8 mM incubated for 24 hrs by PI staining based inverted microscopic method; format: functional, cell-based
In short: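 Live–dead staining of 4T1 cells after 24 h exposure, with PI uptake imaged microscopically. A higher 0.8 mM dose was also tested.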

[16] = Toxicity in BALB/c mouse xenografted with mouse 4T1 cells assessed as induction of morphological lesions in kidney at 10 mg/kg administered intratumorally and measured after 24 days by H and E staining based inverted optical microscopic method; format: organism-based; details: in vivo, other, 576 h
[17] = system: 4T1; test: Induction of apoptosis in mouse 4T1 cells assessed as viable cells at 0.4 mM incubated for 24 hrs by Annexin V-FITC/PI based FACS analysis (reference value: 92.2%); format: functional; details: 4T1, 24 h, read-out: Activity
[18] = system: 4T1; test: Inhibition of metastasis in mouse 4T1 cells assessed as disruption in F-actin arrangement at 0.2 mM incubated for 24 hrs by Hoechst 33342 staining based confocal laser scanning microscopic method; format: functional, cell-based
In short: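 After 24 h at 0.2 mM, 4T1 cells were stained for F-actin with Alexa Fluor 488 phalloidin and for nuclei with Hoechst 33342, then imaged by fluorescence for cytoskeletal arrangement and cell morphology.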

[19] = system: 4T1; test: Antitumour activity against mouse 4T1 cells xenografted in BALB/c mouse assessed as increase in cytotoxic tumor cell death at 10 mg/kg administered intratumorally and measured after 24 days by H and E staining based inverted optical microscopic method; format: functional, organism-based; in short: as §1
[20] = system: 4T1; test: Induction of cell cycle arrest in mouse 4T1 cells assessed as accumulation at S phase at 0.4 mM incubated for 24 hrs by PI staining based flow cytometric analysis (Rvb =42.35%); format: functional
[21] = system: 4T1; test: Inhibition of metastasis in mouse 4T1 cells assessed as formation of pseudopods at 0.2 mM incubated for 24 hrs by SEM analysis; format: functional, cell-based
In short: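 4T1 cells treated 24 h, then imaged by scanning electron microscopy for pseudopod formation. Dendrimers were tested at 0.2 mM and the reference at 10–5 mM.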

[22] = system: 4T1; test: Antitumour activity against mouse 4T1 cells xenografted in BALB/c mouse assessed as reduction in number of lung tumor metastatic nodules at 10 mg/kg administered intratumorally and measured after 24 days by H and E staining based inverted optical microscopic method; format: functional, organism-based; in short: as §2
[23] = system: 4T1; test: Induction of apoptosis in mouse 4T1 cells assessed as late apoptotic cells at 0.4 mM incubated for 24 hrs by Annexin V-FITC/PI based FACS analysis (reference value: 6.62%); format: functional
[24] = system: 4T1; test: Induction of cell cycle arrest in mouse 4T1 cells assessed as accumulation at G2/M phase at 0.4 mM incubated for 24 hrs by PI staining based flow cytometric analysis (reference value: 19.82%); format: functional
[25] = Stability in fetal bovine serum assessed as parent compound remaining measured after 12 hrs by RP-HPLC analysis; format: ADME, cell-free, Bos taurus; details: cattle, read-out: Stability
In short: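 Peptides incubated in serum, and the fraction of intact YSL was measured over time up to 12 h, including a 4 h point.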

[26] = system: 4T1; test: Inhibition of metastasis in mouse 4T1 cells assessed as cell shrinkage at 0.2 mM incubated for 24 hrs by Hoechst 33342 staining based confocal laser scanning microscopic method; format: functional; in short: as §3
[27] = Toxicity in BALB/c mouse xenografted with mouse 4T1 cells assessed as change in blood urea nitrogen level at 10 mg/kg administered intratumorally and measured after 24 days; format: organism-based; details: in vivo, other, 576 h
[28] = system: Erythrocyte; test: Hemolytic activity in BALB/c mouse RBC at 3.2 mM incubated for 2 hrs by UV-Vis spectrophotometric analysis; format: ADME, cell-based; details: 3200 µM
In short: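 Hemolysis assay on red blood cells with dendrimers up to 3.2 mM. Result is expressed as hemolysis rate, with under 5% taken as acceptable.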

[29] = system: 4T1; test: Inhibition of cell migration in mouse 4T1 cells assessed as migration frequency at 0.2 mM incubated for 24 hrs by crystal violet staining based transwell assay relative to control; format: functional; set-up: scale not given: the % may be the effect or the level left
In short: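 4T1 cells, Transwell migration with 24 h exposure to 0.2 mM. Migration rate comes from counting cells on the bottom of the porous membrane. Mean ± SD, n = 3.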

[30] = Toxicity in BALB/c mouse xenografted with mouse 4T1 cells assessed as induction of morphological lesions in heart at 10 mg/kg administered intratumorally and measured after 24 days by H and E staining based inverted optical microscopic method; format: organism-based; details: in vivo, other, 576 h
[31] = system: 4T1; test: Antiproliferative activity against mouse 4T1 cells assessed as cell death at 0.2 mM incubated for 24 hrs by MTT assay relative to control; format: functional
In short: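 Mouse 4T1 breast cancer cells exposed for 24 h (doses include 0.1 and 0.2 mM), then read by MTT for viability or cell death. Mean ± SD, n = 6.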

[32] = Toxicity in BALB/c mouse xenografted with mouse 4T1 cells assessed as change in serum creatinine level at 10 mg/kg administered intratumorally and measured after 24 days; format: organism-based; details: in vivo, other, 576 h
[33] = system: 4T1; test: Antitumour activity against mouse 4T1 cells xenografted in BALB/c mouse assessed as inhibition in tumor growth at 10 mg/kg administered intratumorally and measured every 3 days for 24 days; format: functional, organism-based; in short: as §4

## COC(=O)[C@H](CCCCNC(=O)[C@H](CCCCNC(=O)[C@H](CC(C)C)NC(=O)[C@H](CO)NC(=O)[C@@H](N)Cc1ccc(O)cc1)NC(=O)[C@H](CC(C)C)NC(=O)[C@H](CO)NC(=O)[C@@H](N)Cc1ccc(O)cc1)NC(=O)[C@H](CCCCNC(=O)[C@H](CC(C)C)NC(=O)[C@H](CO)NC(=O)[C@@H](N)Cc1ccc(O)cc1)NC(=O)[C@H](CC(C)C)NC(=O)[C@H](CO)NC(=O)[C@@H](N)Cc1ccc(O)cc1
[1]
  Activity: Active
[2]
  inhibition at 200 µM: 41%
[3]
  Activity: 38.06%
[4]
  Activity: Non-Toxic
[5]
  Activity: 1.23%
[6]
  residual activity: 70%
[7]
  Activity: inactive
[8]
  Activity: Active
[9]
  Activity: Non-Toxic
[10]
  Activity: 0.7%
[11]
  Activity: Active
[12]
  inhibition: Active
[13]
  Activity: Non-Toxic
[14]
  Activity: 76%
[15]
  Activity: Active
[16]
  Activity: Non-Toxic
[17]
  viability at 400 µM: 77.7%
[18]
  F-actin disruption (qualitative): Active
[19]
  Activity: Active
[20]
  Activity: 46.98%
[21]
  inhibition: inactive
[22]
  Activity: Active
[23]
  Activity: 20.4%
[24]
  Activity: 15.31%
[25]
  remaining at 12 h: > 80%
[26]
  inhibition: Active
[27]
  Activity: Non-Toxic
[28]
  Activity: Non-Toxic
[29]
  Activity: 39%
[30]
  Activity: Non-Toxic
[31]
  Activity: 10%
[32]
  Activity: Non-Toxic

## COC(=O)[C@H](CCCCNC(=O)[C@H](CC(C)C)NC(=O)[C@H](CO)NC(=O)[C@@H](N)Cc1ccc(O)cc1)NC(=O)[C@H](CC(C)C)NC(=O)[C@H](CO)NC(=O)[C@@H](N)Cc1ccc(O)cc1 (H-YSLK([Leu-Ser-Tyr])-OMe)
[1]
  Activity: Active
[2]
  inhibition at 200 µM: 70%
[3]
  Activity: 37.72%
[4]
  Activity: Non-Toxic
[5]
  Activity: 0.26%
[6]
  residual activity: 75%
[7]
  Activity: inactive
[8]
  Activity: Active
[9]
  Activity: Non-Toxic
[10]
  Activity: 0.77%
[11]
  Activity: Active
[13]
  Activity: Non-Toxic
[14]
  Activity: 79%
[15]
  Activity: Active
[16]
  Activity: Non-Toxic
[17]
  viability at 400 µM: 80.2%
[18]
  F-actin disruption (qualitative): Active
[20]
  Activity: 47.25%
[22]
  Activity: Active
[23]
  Activity: 18.8%
[24]
  Activity: 15.35%
[25]
  remaining at 12 h: > 80%
[33]
  Activity: Active
[27]
  Activity: Non-Toxic
[28]
  Activity: Non-Toxic
[29]
  Activity: 68%
[30]
  Activity: Non-Toxic
[31]
  Activity: 5%
[32]
  Activity: Non-Toxic
